Reference: ChEMBL document CHEMBL1126768, “A mechanism-based inactivation study of neutral endopeptidase 24.11” (J Med Chem, 1993)
pKi: −log10 of the molar value.

Key:
[1] = target: T1, Neprilysin (Homo sapiens, UniProt P08473); assay: Inhibition constant determined for neutral endopeptidase (NEP)
Procedure, shortened: (§1)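 Reversible inhibition of recombinant human NEP (0.5 μM final), tested with inactivator at 1–50 μM in 50 mM HEPES pH 7.4 plus 5% p-dioxane. DAGNPG substrate was used at 100 and 500 μM. NEP was added last and activity was read immediately by continuous fluorescence (ex 342, em 562 nm).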

[2] = target: T2, Angiotensin-converting enzyme (Rattus norvegicus, UniProt P47820); assay: Inhibition constant determined for angiotensin converting enzyme (ACE)
T2 sequence (P47820 whole entry): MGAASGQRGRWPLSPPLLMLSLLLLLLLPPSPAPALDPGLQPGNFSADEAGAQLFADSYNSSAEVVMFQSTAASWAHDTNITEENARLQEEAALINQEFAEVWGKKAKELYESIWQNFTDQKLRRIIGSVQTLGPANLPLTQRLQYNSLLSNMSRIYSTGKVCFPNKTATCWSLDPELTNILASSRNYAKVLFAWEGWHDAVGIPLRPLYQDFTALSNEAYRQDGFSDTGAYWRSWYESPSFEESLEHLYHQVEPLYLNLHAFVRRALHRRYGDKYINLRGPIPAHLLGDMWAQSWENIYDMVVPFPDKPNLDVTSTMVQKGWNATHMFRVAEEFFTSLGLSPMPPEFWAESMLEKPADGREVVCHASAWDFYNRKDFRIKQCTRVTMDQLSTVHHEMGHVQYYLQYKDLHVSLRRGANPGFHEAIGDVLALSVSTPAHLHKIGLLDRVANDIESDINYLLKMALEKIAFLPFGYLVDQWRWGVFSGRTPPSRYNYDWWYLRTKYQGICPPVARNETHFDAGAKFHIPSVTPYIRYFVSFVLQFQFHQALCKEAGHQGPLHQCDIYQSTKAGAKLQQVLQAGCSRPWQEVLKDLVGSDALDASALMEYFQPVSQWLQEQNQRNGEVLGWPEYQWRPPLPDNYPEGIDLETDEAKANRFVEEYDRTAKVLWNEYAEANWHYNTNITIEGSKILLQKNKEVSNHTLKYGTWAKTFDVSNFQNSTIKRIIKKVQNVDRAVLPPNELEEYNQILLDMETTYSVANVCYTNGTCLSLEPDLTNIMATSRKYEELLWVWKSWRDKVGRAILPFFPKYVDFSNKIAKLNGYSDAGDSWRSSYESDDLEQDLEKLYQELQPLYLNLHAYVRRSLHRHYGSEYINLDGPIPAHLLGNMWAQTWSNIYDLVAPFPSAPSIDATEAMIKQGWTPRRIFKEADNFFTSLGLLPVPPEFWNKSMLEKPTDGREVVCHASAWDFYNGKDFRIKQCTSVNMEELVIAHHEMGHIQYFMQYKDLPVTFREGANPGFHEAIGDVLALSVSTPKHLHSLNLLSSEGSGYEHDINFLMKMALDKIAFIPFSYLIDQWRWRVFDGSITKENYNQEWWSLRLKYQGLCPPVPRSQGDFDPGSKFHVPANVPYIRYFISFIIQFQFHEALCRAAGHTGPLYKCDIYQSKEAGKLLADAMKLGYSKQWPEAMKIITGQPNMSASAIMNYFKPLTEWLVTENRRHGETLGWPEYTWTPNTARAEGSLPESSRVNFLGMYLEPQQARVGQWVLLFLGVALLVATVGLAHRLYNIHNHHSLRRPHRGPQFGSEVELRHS

[3] = target: T1, Neprilysin; assay: Inhibition constant determined for Neutral endopeptidase (NEP); procedure, shortened: as §1
[4] = target: T2, Angiotensin-converting enzyme; assay: Inhibition constant determined for Angiotensin I converting enzyme

T1 sequence (P08473 whole entry): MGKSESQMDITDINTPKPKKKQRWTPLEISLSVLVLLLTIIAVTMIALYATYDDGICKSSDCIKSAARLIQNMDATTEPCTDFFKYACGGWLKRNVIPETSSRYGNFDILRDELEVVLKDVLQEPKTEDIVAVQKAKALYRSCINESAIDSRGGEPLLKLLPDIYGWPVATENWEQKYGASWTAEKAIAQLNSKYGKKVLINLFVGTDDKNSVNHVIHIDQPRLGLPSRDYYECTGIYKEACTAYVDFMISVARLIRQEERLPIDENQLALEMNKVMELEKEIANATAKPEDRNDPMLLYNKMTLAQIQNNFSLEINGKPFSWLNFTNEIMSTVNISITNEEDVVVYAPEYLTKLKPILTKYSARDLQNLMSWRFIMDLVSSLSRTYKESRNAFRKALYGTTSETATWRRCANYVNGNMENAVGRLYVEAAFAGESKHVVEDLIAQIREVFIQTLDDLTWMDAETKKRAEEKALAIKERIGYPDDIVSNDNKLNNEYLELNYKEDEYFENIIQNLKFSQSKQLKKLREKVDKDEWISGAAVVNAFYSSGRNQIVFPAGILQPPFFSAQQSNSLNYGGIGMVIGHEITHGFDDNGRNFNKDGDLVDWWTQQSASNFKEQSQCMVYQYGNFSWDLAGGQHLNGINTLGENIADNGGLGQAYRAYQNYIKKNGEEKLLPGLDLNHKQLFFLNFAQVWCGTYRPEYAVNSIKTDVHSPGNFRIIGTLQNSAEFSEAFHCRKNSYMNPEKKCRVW

pKi [1] | pKi [2] | pKi [3] | pKi [4] | Compound
4.85 | < 2.00 |  |  | N#CCC(=O)CC(Cc1ccccc1)C(=O)NC(Cc1ccccc1)C(=O)O (centres undefined)
 |  | 4.77 | 4.19 | N#CCC(=O)NC(Cc1ccccc1)C(=O)NC(Cc1ccccc1)C(=O)O (centres undefined)
